Screening results: PubChem, Broad Institute
Rows were chosen to be rich in hits. Some 3.3% of all compounds tested hit in one or more screens of this group.
DENV2 CPE rescue – inhibitors of DENV2 cytopathic effect, primary screen, cell-based, plate reader, single concentration. DENV2-infected cells, cytopathic effect rescue. CPE inhibition, % at 9.99 µM. 350,000 tested, 1.7% active; in the data active means CPE inhibition above about 20%, passing the limit was not always enough; inconclusive means no clear call, values can overlap the other calls; tested in BHK-21 cells;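 further: 0% = median of neutral control wells and 100% = median of positive control wells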
XiGFP reactiv – activators of inactive X chromosome reactivation, primary screen, imaging, XiGFP fibroblasts, GFP high-content imaging, set 2; activation, % at 7.58 µM; XiGFP mouse fibroblasts, % GFP-positive cells imaging, 3 d; cells co-treated with 5-aza-dC sensitizer; scaled so ellipticine positive control = 100%; AID 743238, 2013; 360,000 tested, 0.055% active;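 active means mean normalized replicate activation at least 10% and every replicate at or above 10%; inconclusive means only one of the two criteria met; inactive means mean below 10% and not all replicates reach 10%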;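 further: 0% = median of on-plate neutral control wells and 100% = ellipticine 6 µM median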
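Schedule: 3 d treatment, 15 min room-temperature fixation; system: 68-5-11 XiGFP fibroblast line; buffer or medium: DMEM plus 5-aza-dC sensitizer; control set: ellipticine 6 µM positive control; compound: one concentration, pinned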
PglD DTNB – C. jejuni PglD acetyltransferase inhibitors, primary screen, biochemical, DTNB colorimetric, single point; 360,000 tested, 0.098% active; purified PglD enzyme, DTNB colorimetric CoA detection; AID 602405, 2012; inhibition, % at 12.5 µM; UDP-N-acetylbacillosamine N-acetyltransferase PglD (Campylobacter jejuni); in the data active means inhibition above about 16%, passing the limit was not always enough; inconclusive means no clear call, values can overlap the other calls
Statin myotox sup – suppressors of statin myotoxicity in C2C12 myotubes, primary screen, cell-based, single point, plate reader; 330,000 tested, 0.78% active; rescue of ATP level, % at 7.49 µM; C2C12 myotubes + simvastatin, ATP luminescence, 48 h; scaled: DMSO 0, geranylgeraniol control 100; AID 602340, 2012;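 active means mean ATP rescue above about 67%, or every replicate alone reaching that limit, limit read from the data, passing the limit was not always enough; inconclusive means no clear call, values can overlap the other calls; inactive means mean under the limit and some replicate under it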;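 further: myotubes were challenged with 10 µM simvastatin during compound exposure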
E-sel inducer – E-selectin induction in HUVECs, primary screen, imaging, HUVEC, immunofluorescence imaging, single point; P16581; normalized: neutral wells 0, TNF-alpha wells 100; activation, % at 7.58 µM; 260,000 tested, 0.37% active;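 active means mean E-selectin-positive cell signal at least 10% of the positive control, reached in at least 60% of replicates, without over 20% cell loss; inconclusive means no rule given, readout overlaps actives, possibly toxicity-flagged; inactive means the rest, including those meeting only one limit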
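Test system – human umbilical vein endothelial cells (HUVEC), E-selectin induction · Input – 3,000 HUVEC seeded per well · Buffer or medium – EGM-2, gelatin · Compound dosing – single-point compound dose · Detection – immunofluorescence imaging · Measure – percent E-selectin-positive cells · Controls – TNF-alpha high, DMSO low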
FGF22 binding – binders of human FGF22 protein, primary screen, FGF22 synaptogenesis inhibitor project, biophysical, thermal shift, single point. recombinant FGF22 thermal shift, SYPRO orange fluorescence; percent of sucrose octasulfate shift, DMSO zero. activity (Tm shift, normalised), % at 9.99 µM. 340,000 tested, 1.5% active. AID 651658, 2012;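 active means mean Tm shift, scaled 0 neutral to 100 positive control, at about 1.3% or above, every replicate too, limit read from the data; inconclusive means no clear call, values can overlap the other calls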
Target sequence (Q9HCT0 whole entry, looked up): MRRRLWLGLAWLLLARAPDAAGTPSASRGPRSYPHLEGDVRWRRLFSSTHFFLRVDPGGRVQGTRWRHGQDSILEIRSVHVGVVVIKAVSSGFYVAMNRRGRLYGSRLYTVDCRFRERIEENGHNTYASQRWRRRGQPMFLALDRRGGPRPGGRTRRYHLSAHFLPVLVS
* = called active by the depositor; ? = inconclusive; . = not tested or not shown; ! = repeats disagree.

SMILES	DENV2 CPE rescue	XiGFP reactiv	PglD DTNB	Statin myotox sup	E-sel inducer	FGF22 binding
CCOC(=O)c1c(O)c(Cl)c(C)[nH]c1=O	3.2	0.0	0.6	-14.9	-0.4	43.3*
COCC(=O)Nc1ccc2c(c1)OC[C@@H](C)N(Cc1ccncc1)C[C@H](C)[C@@H](OC)CN(C)C2=O	0.0	0.6	-2.7	-14.9	-0.2	0.0
CCN(CC)C(=O)C1=C(C)N(Cc2ccc(OC)cc2)C(=O)C(CC(=O)NCCCN(C)C)C1 (stereo not given)	-0.1	-0.1	-2.6	4.5	-0.2	43.6*
Cc1cc(C)n2nc(SCc3nnc(-c4cccs4)o3)nc2n1	-2.5	0.0	.	.	.	43.2*
O=c1c2ccccc2nc2c3ccccc3c(NCc3ccccn3)nn12	2.2	-0.1	-0.8	.	-0.2	0.0
O=C(OCc1cccc([N+](=O)[O-])c1)c1cccnc1	-15.3	0.0	0.8	-0.5	.	43.1*
O=C(C[C@@H]1C=C[C@H](NS(=O)(=O)c2ccc(F)cc2)[C@@H](CO)O1)NCCc1ccncc1	?	-0.1	-0.5	-4.5	0.0	-0.1
O=c1cc(CSc2nnc(-c3ccccc3)o2)c2ccccc2[nH]1	76.4*	0.1	-5.3	2.1	.	0.0
CC(C)NC(=O)Nc1cccc2c1O[C@H](CN(C)C(=O)Nc1ccc(F)cc1)[C@H](C)CN([C@@H](C)CO)C2=O	-9.8	-0.4	-2.9	5.2	1.3	0.0
C[C@@H]1CN([C@@H](C)CO)C(=O)c2cc(NC(=O)Nc3ccc(F)cc3)ccc2O[C@H]1CN(C)C(=O)Nc1ccccc1	17.7	-0.1	-5.6	4.0	-0.7	-0.3
CC(C)c1ccc(OCc2cccc(C(=O)N/N=C/c3cccnc3)c2)cc1	6.3	-0.1	-6.2	3.8	.	27.8*
CC1CCCCN1CCCNC(=O)c1ccc2nc(N3CCCCC3)sc2c1 (stereo not given)	24.8*	0.6	1.1	0.4	0.6	0.0
CN(C)C(=O)c1cccc(-c2ccccc2[C@H]2[C@@H](C#N)N(C(=O)C3CC3)[C@@H]2CO)c1	69.4*	0.1	.	.	0.0	-0.2
Cn1c2c(c(=O)n(C)c1=O)C(CC(=O)Nc1ccccc1)C(=O)N2 (stereo not given)	.	.	-4.9	133.4*	.	.
c1ccc(N=C2SCCCS2)cc1	-6.4	0.2	.	5.5	-0.1	43.1*
O=C(C[C@H]1CC[C@@H](NC(=O)Nc2ccccc2F)[C@@H](CO)O1)NCc1ccc(F)cc1	-3.5	0.4	.	.	0.6	.
COc1ccc(NC(=O)N(C)C[C@H]2Oc3c(NC(=O)C4CCOCC4)cccc3C(=O)N([C@@H](C)CO)C[C@H]2C)cc1	5.3	0.1	-2.5	-6.0	-0.1	-0.2
CC(C)(C)[S@@](=O)N1Cc2cc(C(=O)NCc3ccncc3)nc(-c3cccc(-c4ccncc4)c3)c2[C@H]1CCO	1.4	0.1	-0.5	5.2	0.1	0.1
C/C(N)=C(/C#N)C(=O)CSc1nnc(Cc2ccccc2F)n1N	54.4*	0.0	2.2	6.0	.	-0.3
C[C@H](CO)N1C[C@H](C)[C@H](CN(C)Cc2ccc(Cl)c(Cl)c2)Oc2c(NS(=O)(=O)c3cn(C)cn3)cccc2C1=O	4.3	0.0	-0.3	39.2	37.8*	0.0
O=C(c1ccc(N2CCN(C(=O)c3ccc(F)c(F)c3)CC2)cc1)c1cccc(F)c1	?	0.2	2.7	-5.3	-0.8	0.1
CN(C)C(=O)c1ccc(-c2ccccc2[C@H]2[C@@H](C#N)N(C(=O)C3CCC3)[C@H]2CO)cc1	24.5*	0.3	.	.	0.0	0.3
C[C@H](CO)N1C[C@H](C)[C@H](CN(C)C)Oc2ncc(C#CC3CC3)cc2C1=O	101.5*	0.0	1.3	5.4	0.2	0.0
O=C(COC(=O)c1ccc(Cl)nc1)NCCNC(=O)COC(=O)c1ccc(Cl)nc1	-6.8	0.0	6.4	-4.0	.	-0.1
COC(=O)C[C@H]1c2cc(F)ccc2S(=O)(=O)N1Cc1ccccc1OC	15.5	0.1	-3.5	-2.9	0.0	0.0
SMILES	DENV2 CPE rescue	XiGFP reactiv	PglD DTNB	Statin myotox sup	E-sel inducer	FGF22 binding
O=C(/C=C/c1cc2c(cc1Br)OCO2)NCc1ccc(F)cc1	.	.	-4.6	-1.0	.	.
COc1ccc(CN(C)C[C@@H]2Oc3ccc(NC(=O)CCC(F)(F)F)cc3CC(=O)N([C@H](C)CO)C[C@H]2C)cc1	-1.4	0.0	7.0	102.3*	0.8	0.1
COc1ccc(NC(=O)N(C)C[C@@H]2Oc3ccc(NS(=O)(=O)c4ccccc4)cc3CC(=O)N([C@H](C)CO)C[C@@H]2C)cc1	39.0*	0.2	.	3.7	-0.1	0.3
O=C1C2C3C=CC(CC3)C2C(=O)N1/N=C/c1ccco1 (stereo not given)	5.5	0.0	.	.	.	44.0*
COc1ccccc1C/C(N)=N/OC(=O)COc1cc(C)cc(C)c1C	-4.0	0.0	.	.	.	43.4*
OC[C@@H]1[C@@H](c2ccc(-c3ccccc3F)cc2)[C@H]2CN(Cc3cncnc3)CCCCN12	68.3*	0.1	1.6	9.6	0.5	-0.3
NS(=O)(=O)c1cccc(NC(=O)CSc2n[nH]c(-c3cccs3)n2)c1	1.5	0.2	-2.0	-0.6	.	0.8
CC(C)C(=O)Nc1ccc2c(c1)C(=O)N(C)[C@H]1CC[C@@H](CC(=O)Nc3ccccc3)O[C@H]1CO2	2.5	0.0	3.0	-10.8	-0.1	-0.2
CCCNC(=O)C[C@H]1CC[C@H]2[C@H](COc3ccc(NC(=O)c4cccc(OC)c4)cc3C(=O)N2C)O1	10.9	0.1	5.0	-3.9	-0.1	0.0
O=C(C[C@@H]1CC[C@H](NC(=O)Nc2cccc(F)c2)[C@@H](CO)O1)NCC1CC1	-0.7	-0.1	-1.1	-7.8	-0.1	-0.1
O=C(NC(C(=O)N1CCCC1C(=O)NC1CCCC1)c1ccccc1)c1cccs1 (stereo not given)	46.8*	0.1	.	.	0.1	0.2
Cc1ccc(C(C)(C)C)cc1S(=O)(=O)N1CC(=O)Nc2ccccc21	-2.1	0.0	-3.5	-3.4	.	-0.2
C[C@H]1CN([C@@H](C)CO)C(=O)CCCn2cc(nn2)CO[C@H]1CN(C)Cc1ccncc1	-3.1	0.0	1.3	-3.9	0.0	0.0
